From PubChem BioAssay
PP5 inh = blocks human protein phosphatase 5 activity | P53041 | purified PP5c, OMFP substrate fluorescence | inhibition, % at 6.7 µM | actives 0.18% (n = 320,000) | AID 1987;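 active means inhibition above the campaign's mean inhibition across all tested compounds plus 3 SD, cut at about 9.5% in these data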;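 further: 0% = DMSO only and 100% = 100 µM cantharidin control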
Apaf1 inhib = inhibitors of human Apaf-1 apoptosome. reconstituted apoptosome caspase-3 activity, DEVD-Rh110 fluorescence. inhibition, % at 20 µM. actives 0.71% (n = 330,000); active means inhibition of at least 40% at 20 µM;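 further: plate controls were DMSO wells for no effect and DEVD-CHO caspase inhibitor wells for full effect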
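Medium: Hepes buffer, pH 7.5 / System: biochemical Apaf-1 apoptosome reconstitution / Measured by: Rh110 fluorescence, excitation 480 nm, emission 540 nm / Times: compound with Apaf-1, dATP, procaspase-3 30 min, then 50 min reaction, room temperature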
PP1 counter = counter-screen for PP5 inhibitors: inhibitors of human PP1-alpha; P62136; purified PP1alpha, OMFP fluorescence; inhibition, % at 6.7 µM; actives 0.9% (n = 320,000);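 active means inhibition above the mean inhibition of all tested compounds plus 3 SD, computed separately for each screening campaign, cut at about 15% in these data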
TDP2 inh = blocks human TDP2 phosphodiesterase activity. inhibition, % at 12.8 µM. O95551. AID 720702. actives 0.34% (n = 370,000). recombinant TDP2, T5PNP hydrolysis, p-nitrophenol absorbance 415 nm;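 active means inhibition above the mean of all tested compounds plus 3 SD, set per campaign, cut at about 25% in these data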;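 further: 0% = DMSO with enzyme and 100% = buffer with substrate but no TDP2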
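System – recombinant human TDP2 · Amount – 120 nM TDP2 per well · Buffer or medium – Mg2+-containing Tris-HCl buffer, pH 7.5 · Reagent – T5PNP substrate, 5 mM · Dosing – 12.8 µM single point, 1% DMSO · Incubation – 2 h at 37 °C · Measured by – epi absorbance · Read-out basis – percent inhibition · Benchmarks – high control without enzyme, low control DMSO plus TDP2 · Repeats – singlicate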
GSTO1 inh = GSTO1 inhibition, counter-screen for RBBP9 inhibitors. AID 1974. inhibition, % at 5.96 µM. recombinant GSTO1, activity-based probe fluorescence polarization. actives 1.1% (n = 300,000);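 active means inhibition above the campaign mean inhibition plus 3 SD, cut at about 35% in these data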;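 further: 0% = GSTO1-1 with DMSO and 100% = wells lacking GSTO1-1 enzyme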
Target sequence (P78417 whole entry, looked up): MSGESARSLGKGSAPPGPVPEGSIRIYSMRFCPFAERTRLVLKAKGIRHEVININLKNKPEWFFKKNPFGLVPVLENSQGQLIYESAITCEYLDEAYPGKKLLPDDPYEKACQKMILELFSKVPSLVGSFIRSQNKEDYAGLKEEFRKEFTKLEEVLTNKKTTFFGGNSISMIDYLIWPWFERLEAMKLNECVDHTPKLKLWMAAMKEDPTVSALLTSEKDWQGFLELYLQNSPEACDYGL
Apaf-1 inh conf2 = Apaf-1 inhibition, single-dose confirmed | AID 504614 | shares compounds with Apaf1 inhib | actives 25% (n = 1,800) | reconstituted apoptosome, caspase-3 DEVD-Rh110 fluorescence | inhibition, % at 20 µM;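 active means mean inhibition of at least 40% at 20 µM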;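 further: plate controls were DMSO wells for no effect and DEVD-CHO caspase inhibitor control wells for full effect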
Rh110 interf inh = counter-screen for Apaf-1 inhibitors: fluorescence interference | activation (fluorescence interference), % at 20 µM | 1,800 tested, under 10 active | shares compounds with Apaf1 inhib | Rh110 fluorescence interference, quenched caspase reaction;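 active means signal rise of 40% or more at 20 µM, treated as a fluorescence artifact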
* hit, by the source's call; nt = no result shown. In the library only some 2.1% were active in any assay of this set; here they are far more common.

SMILES	PP5 inh	Apaf1 inhib	PP1 counter	TDP2 inh	GSTO1 inh	Apaf-1 inh conf2	Rh110 interf inh
O=C(CN1CCN(c2nc(-c3ccccc3)cs2)CC1)Nc1ccc(Cl)c(Cl)c1	nt	nt	nt	12.0	nt	nt	nt
O=C1c2ccccc2-c2onc3c(N4CCN(CCO)CC4)cc(N4CCN(C(=O)c5ccco5)CC4)c1c23	1.9	52.4*	7.1	2.1	36.8*	35.3	5.3
C=CC[C@@H](Cc1ccc(F)cc1)C(=O)OC[C@H]1CCCN1C(=O)[C@H](CC=C)CC(=O)N[C@H](CO)Cc1ccccc1	nt	31.2	nt	-19.6	nt	nt	nt
C[C@@H]1COc2cc(Br)ccc2S(=O)(=O)N1Cc1cn(Cc2ccc(F)cc2)nn1	nt	nt	nt	5.3	nt	nt	nt
COc1ccc2c(c1)c(/C=N/Nc1nc3ccccc3[nH]1)c(C)n2C	4.9	43.5*	11.3	-17.6	-5.1	20.2	15.2
O=[N+]([O-])c1ccccc1-c1ccc(/C=N/n2cnnc2)o1	0.7	-2.1	-5.3	12.2	12.4	nt	nt
CCOc1cc(CNc2ccc(N3CCCCC3)cc2)cc(Br)c1OCC(=O)NC(C)(C)C	3.8	44.2*	6.1	11.6	32.7	11.6	-2.1
CC(C)[C@H](NC(=O)N1CCC(Cc2ccccc2)CC1)C(=O)O	2.8	41.6*	3.2	1.0	5.8	13.1	3.1
C=CCN1[C@@H](Cc2ccccc2)COc2cc(F)ccc2S1(=O)=O	nt	nt	nt	-5.2	nt	nt	nt
CC[C@@H](C)[C@@H]1CN([C@@H](C)CN2CCC[C@H]2CN2C(N)=NC[C@H]2CC(C)C)C(=N)N1CCc1ccc(Cl)c(Cl)c1	nt	51.8*	nt	-5.9	nt	1.8	2.6
N#C/C(=C/c1ccc(-c2ccc([N+](=O)[O-])cc2)o1)C(=O)Nc1nc(-c2cccs2)cs1	nt	nt	nt	-6.8	nt	nt	nt
CCCCN(C)c1nc(C)nc2c1nnn2Cc1ccccc1	nt	nt	nt	1.3	nt	nt	nt
CCOC(=O)N1CCN(C(=O)c2cccc(S(=O)(=O)Nc3ccc(OC)cc3)c2)CC1	0.3	51.5*	-0.1	-1.2	15.1	34.2	-1.6
OCCCCNc1cccc2ccccc12	2.9	80.9*	-5.5	2.4	22.6	17.7	-2.5
COc1ccc(NC(=O)CCn2c(=S)[nH]c3ccccc3c2=O)cc1	-1.3	85.7*	1.1	-3.7	2.0	6.6	4.8
CC(C)(C)N(Cc1cn(Cc2ccccc2)nn1)S(=O)(=O)c1ccccc1Br	nt	nt	nt	-16.9	nt	nt	nt
O=C(CN(CCc1ccccc1)S(=O)(=O)c1ccccc1)N1CCOCC1	nt	nt	nt	1.4	nt	nt	nt
O=C1N(Cc2ccccc2)c2ccccc2C12CCCc1oc(CCc3ccccc3)nc12 (centres undefined)	nt	nt	nt	-0.1	nt	nt	nt
S=C(NCc1ccc2c(c1)OCO2)Nc1ccc2nsnc2c1	3.2	61.6*	-6.3	11.0	9.7	7.6	2.1
COC(=O)C[C@@H]1CC[C@@H]2[C@@H](COc3ccc(NC(=O)c4ccc(F)cc4)cc3C(=O)N2C)O1	nt	nt	nt	6.9	nt	nt	nt
COC(=O)C1=C(C)N(Cc2ccccc2)C(=NCc2cc(OC)c(OC)c(OC)c2)N[C@H]1CCc1ccccc1	nt	48.2*	nt	-5.0	nt	14.3	5.0
O=C(NCc1ccc(C(F)(F)F)cc1)O[C@H]1CC[C@@]23CCCN2C(=O)CCC[C@H]3C1	nt	nt	nt	-1.1	nt	nt	nt
O=C(COC(=O)c1ccc([N+](=O)[O-])s1)NNC(=O)c1ccccc1	nt	40.9*	nt	nt	nt	37.0	-2.4
CN1CCc2nc(SCC(=O)Nc3ccc(OC(F)(F)F)cc3)c(C#N)c(-c3cccs3)c2C1	5.5	23.2	11.4	10.3	-7.2	nt	nt
COC(=O)c1sc(N2C(=O)c3oc4ccccc4c(=O)c3C2c2cccs2)nc1C (centres undefined)	nt	nt	nt	-7.4	nt	nt	nt
COc1ccc(N2CCN(C(=O)c3ccc(Cn4c(=S)[nH]c5ccc(N6CCOCC6)cc5c4=O)cc3)CC2)cc1	0.9	20.3	8.7	-3.4	5.2	nt	nt
Cc1c(Cl)cccc1N=C1SCCN1C(=O)CN1C(=O)NC2(CCCC2)C1=O	-0.8	40.4*	1.6	5.0	-2.6	17.1	-3.1
